From PubChem BioAssay
RBBP9 inhibitor = human RBBP9 inhibitors, primary screen, biochemical, fluorescence polarization, FP-Rh probe, HTS. inhibition, % at 7.94 µM. actives 0.2% (n = 220,000). recombinant RBBP9. AID 1515, 2009. Serine hydrolase RBBP9 (Homo sapiens), O75884;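 active = inhibition above the campaign mean of all tested compounds plus 3 SD, cut at about 14% in these data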;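 also: plate controls were DMSO wells with RBBP9 for no effect and wells lacking RBBP9 protein for full effect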
Target sequence (O75884 whole entry, looked up): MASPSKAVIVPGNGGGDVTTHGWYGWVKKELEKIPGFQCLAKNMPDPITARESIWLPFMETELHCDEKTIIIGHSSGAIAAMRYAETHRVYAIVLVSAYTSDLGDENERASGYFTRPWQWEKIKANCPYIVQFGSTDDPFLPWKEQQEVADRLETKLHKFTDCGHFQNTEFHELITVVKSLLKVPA
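System: RBBP9 protein | Quantity: 2.5 µM RBBP9 dispensing solution, before mixing | Reagent: FP-Rh probe, 375 nM dispensing solution | Timing: Enzyme-compound preincubation 30 min, then probe labeling 45 min, 25 °C | Measured by: Fluorescence polarization | Read-out: % inhibition | Replication: One well per compound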
SUMO HTRF inh = inhibitors of in vitro SUMOylation cascade, primary screen, biochemical, HTRF, uHTS | SUMO-conjugating enzyme UBC9 (Homo sapiens), P63279 | actives 0.36% (n = 290,000) | HTRF SUMOylation assay, SAE1/SAE2 + UBC9 | inhibition, % at 35 µM; in the data active = inhibition above about 50%, passing the limit was not always enough; inconclusive = no clear call, values can overlap the other calls
PREPL inh = PREPL enzyme inhibitors, primary screen, biochemical, fluorescence polarization | recombinant PREPL, fluorescence polarization activity-based probe | AID 2751, 2010 | inhibition, % at 5.96 µM | Prolyl endopeptidase-like (Homo sapiens), Q4J6C6 | actives 0.68% (n = 320,000); in the data active = inhibition above about 43%;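 also: 0% = enzyme with DMSO and 100% = wells lacking enzyme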
ALR H2O2 inh = inhibitors of human ALR sulfhydryl oxidase, primary screen, biochemical, H2O2 detection, HRP-luminol luminescence, single point | actives 3.8% (n = 290,000) | inhibition, % (no concentration beside the values) | purified ALR, DTT oxidation | AID 485317, 2010;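 active = mean replicate inhibition above about 79%, with every replicate also reaching it, limit read from the data; inconclusive = only one of the two criteria met; inactive = mean below limit and not every replicate reaching it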
Target sequence (P55789 whole entry, looked up): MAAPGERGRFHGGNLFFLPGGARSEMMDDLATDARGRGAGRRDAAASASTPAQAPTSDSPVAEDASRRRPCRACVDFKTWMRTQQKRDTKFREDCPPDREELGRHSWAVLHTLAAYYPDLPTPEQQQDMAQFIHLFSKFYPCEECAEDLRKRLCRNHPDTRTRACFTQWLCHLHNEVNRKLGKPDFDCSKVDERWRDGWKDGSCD
UBC13 inh = UBC13 polyubiquitin chain formation inhibitors, primary screen, biochemical, TR-FRET, uHTS. Ubiquitin-conjugating enzyme E2 N (Homo sapiens), P61088. inhibition, % at 20 µM. actives 0.47% (n = 330,000); in the data active = inhibition above about 45%, passing the limit was not always enough; inconclusive = no clear call, values can overlap the other calls
Target sequence (P61088 whole entry, looked up): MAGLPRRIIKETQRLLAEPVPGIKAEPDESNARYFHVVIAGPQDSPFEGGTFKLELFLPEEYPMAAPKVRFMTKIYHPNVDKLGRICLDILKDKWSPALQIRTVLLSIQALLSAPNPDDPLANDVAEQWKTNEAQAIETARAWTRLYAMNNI
Rin1 Abl inh = inhibitors of Rin1-Abl protein binding, primary screen, biochemical, TR-FRET | Tyrosine-protein kinase ABL1 (Homo sapiens) + Ras and Rab interactor 1 (Homo sapiens), … | inhibition, % at 7.35 µM | actives 0.4% (n = 360,000); in the data active = inhibition above about 5%, passing the limit was not always enough
Rin1-Abl confirm = Rin1-Abl binding inhibitor retest, confirmation, biochemical, TR-FRET; inhibition, % at 7.35 µM; shares compounds with Rin1 Abl inh; actives 49% (n = 1,300); purified proteins
GFP quench = GFP fluorescence inhibitors and quenchers, artefact control for Rin1-Abl interaction inhibitor project, biochemical. shares compounds with Rin1 Abl inh. inhibitors/quenchers counterscreen. inhibition, % at 6.75 µM. actives 8.5% (n = 1,300);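 also: ABL1-eGFP fusion protein alone without its partner RIN1-SBP; 0% = protein with vehicle and 100% = wells lacking protein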
GFP quench dose = GFP fluorescence inhibitors and quenchers, dose response, artefact control for Rin1-Abl interaction inhibitor project, biochemical. 230 tested, under 10 active. shares compounds with Rin1 Abl inh. GFP fluorescence interference/quenching counterscreen. AID 602182, 2012. IC50, µM; call rule not given here;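 also: ABL1-eGFP fusion protein alone without its RIN1 binding partner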
* marks the source's active call; other numbers are inactive results; i = inactive; ? = inconclusive; nt = no result given. Compounds with a hit are over-represented: about 4.3% of the library has one in this group of screens. Rule as the data show it, unless noted: active = inhibition above about 6.5%; inactive = the rest.

SMILES	RBBP9 inhibitor	SUMO HTRF inh	PREPL inh	ALR H2O2 inh	UBC13 inh	Rin1 Abl inh	Rin1-Abl confirm	GFP quench	others
CCSCCOC(=O)C1=C(C)NC2=C(C(=O)CCC2)C1c1coc2ccccc2c1=O (centres undefined)	-12.2	25.2	6.2	-0.9	9.5	19.8*	29.8*	-0.2	GFP quench dose=>67.5
CN=c1scc(C)n1/N=C/c1cc(Br)c(O)c(Br)c1	-2.7	11.0	2.7	nt	-2.6	-3.5	nt	nt
O=C1CCCC2=C1C1(O)C(=O)c3ccccc3C1(O)O2 (centres undefined)	2.8	30.6	-4.9	8.1	-25.6	19.3*	9.1*	-1.7
O=C1N(c2ccc(Cl)cc2)C(c2ccccc2)N2CCCN12 (centres undefined)	-4.9	-6.7	-2.6	-7.4	-6.3	8.3*	11.6*	-0.3
c1cc(-c2ccsc2)n2cnnc2c1	nt	nt	nt	nt	nt	2.0	nt	nt
Cc1c(Cl)cccc1N=C(N)N=C(N)N	0.5	10.2	-2.6	-7.1	-3.5	9.1*	-2.8	0.0
OC[C@@H]1CN(Cc2ccc(-c3ccccc3)cc2)C[C@H](n2cnc3c(NC4CCC4)ncnc32)O1	nt	nt	nt	nt	nt	17.5*	24.2*	-0.8	GFP quench dose=>67.5
S=c1nc[nH]c2c1[nH]c1ccc(Cl)cc12	-7.3	-7.2	-0.3	-5.1	-237.0	i	nt	nt
CCOC(=O)c1ccc(NC(=O)CSc2nncn2-c2cccnc2)cc1	nt	8.8	-17.1	-5.3	-1.5	7.8*	1.9	-0.6
COc1nc(OC)nc(N2CCC(NC(=O)C(Cc3cccc(OC)c3OC)NC(C)=O)CC2)n1 (centres undefined)	-0.9	-3.1	12.9	-12.9	-3.2	-1.9	nt	nt
CN(C)c1ccc(/C=C(\C#N)C(=O)NCc2ccco2)cc1	-7.3	22.2	2.5	nt	-21.8	nt	nt	nt
CC1(Cc2ccc3c(c2)OCO3)C(=O)Nc2ccc(-c3cccc(C(F)(F)F)c3)cc21 (centres undefined)	nt	nt	nt	nt	nt	7.7*	-2.5	-0.2
O=[N+]([O-])c1cccc(S(=O)(=O)NCCOc2cccc3cccnc23)c1	nt	6.1	9.8	-10.1	2.7	10.3*	-3.3	-0.3
Cc1ccc(S(=O)(=O)/N=C2\C=C(NS(=O)(=O)c3ccccc3)C(=O)c3ccccc32)c(C)c1	nt	nt	nt	nt	nt	0.1	nt	nt
COc1ccccc1NCC(=O)Nc1cc(S(=O)(=O)N2CCOCC2)ccc1N1CCOCC1	-3.0	-3.7	1.4	-5.6	12.5	9.2*	8.2*	1.7
Cc1cccnc1NC(=O)c1ccc(COc2ccccc2)o1	nt	1.6	7.4	-4.8	7.5	-1.0	nt	nt
O=C(O)c1ccc(CSc2nc3c(c(=O)[nH]2)CCC3)cc1	nt	nt	nt	nt	nt	-1.6	nt	nt
COc1ccc(NC(=O)Cn2c(=O)n(CC3CCCO3)c(=O)c3cc(OC)c(OC)cc32)cc1OC (centres undefined)	nt	6.2	7.0	-1.4	-7.4	9.9*	8.8*	-0.3
COC(CNC(=O)C1CCN(C(=O)c2cc3oc(C)cc3n2Cc2c(F)cccc2Cl)CC1)OC	-1.6	11.0	42.3	23.1	-1.4	1.2	nt	nt
COC(=O)c1cc(O)cc(OC)c1Oc1cc(C)cc(O)c1C(=O)O	nt	nt	8.9	nt	-14.7	20.2*	21.0*	4.5	GFP quench dose=>67.5
COCCNc1ncnc2c1ncn2[C@H]1CN(Cc2ccc(-c3ccccc3)cc2)C[C@@H](CO)O1	nt	nt	nt	nt	nt	9.6*	10.8*	-0.9
CCC1(CC)C(=O)C2=C3C1[C@H](C(=O)OC)C=C(C(=O)OC)C[C@H]3n1c(=O)n(-c3ccccc3)c(=O)n1[C@H]2C (some centres undefined)	nt	nt	-1.7	-13.1	0.2	24.0*	22.6*	2.1	GFP quench dose=>67.5
O=C1N/C(=N/O)S/C1=C/c1cccc([N+](=O)[O-])c1	-6.0	16.8	3.3	8.3	-15.8	-0.8	nt	nt
COC(=O)Nc1csc2c1NC(=O)CCCC2	-11.5	12.0	6.2	-3.1	5.2	42.7*	44.3*	-0.9	GFP quench dose=>67.5
Cc1ccc(C(=O)C(C)N2C(=O)NC(C)(c3ccccc3)C2=O)cc1 (centres undefined)	-11.7	15.1	3.0	-19.6	4.2	7.1*	-1.5	0.7
SMILES	RBBP9 inhibitor	SUMO HTRF inh	PREPL inh	ALR H2O2 inh	UBC13 inh	Rin1 Abl inh	Rin1-Abl confirm	GFP quench	others
CC1=CC(C)(C)[N+](C)(C)c2ccc(C)cc21	-4.5	-0.1	6.2	1.8	-4.5	10.1*	-0.9	0.1
Cc1c(S(=O)(=O)N(C)C2CCCCC2)c(=O)n(C)c(=O)n1C	nt	nt	0.4	2.6	-2.4	-0.4	nt	nt
CC(=O)Nc1ccc(NC(=O)c2ccccc2Br)cc1	nt	nt	nt	nt	nt	-1.5	nt	nt
CC(C)(C)OC(=O)C[C@H]1C/C=C\C[C@@H](CC(=O)N(CCO)Cc2ccccc2)C(=O)N[C@@H](Cc2ccccc2)COC1=O	nt	nt	11.9	4.5	1.8	0.6	nt	nt
O=C(CCCSc1nc2ccccc2[nH]1)N1CCN(c2ccccc2)CC1	-9.5	-3.2	-30.1	22.3	-2.8	7.0*	7.1*	2.3
COc1ccc(CNC(=O)C2CCN(C(=O)Cc3ccccc3)CC2)cc1	nt	-7.9	-0.1	nt	5.1	1.1	nt	nt
CC1CCN(C(=O)c2ccc(N3CCOCC3)c([N+](=O)[O-])c2)CC1	nt	nt	9.4	2.2	-18.0	8.9*	-2.9	-0.7
CN(C)c1ccc(-c2ccnc3c2CC(C)(C(=O)NCc2cccc(Cl)c2)O3)cc1 (centres undefined)	nt	nt	nt	nt	nt	0.4	nt	nt
COc1ccc(Nc2nc(-c3cccc([N+](=O)[O-])c3)nc3ccccc23)cc1	-10.6	-9.2	27.5	7.2	-3.8	5.7*	-1.2	-0.3
COC(=O)c1ccccc1NC(=O)CSc1nnc(-c2ccncc2)o1	-4.8	-1.1	14.5	-13.6	-0.8	16.0*	16.1*	0.0
Cc1ccc(NC(=O)Cn2nc(C(F)(F)F)c3c2CCC3)cc1	-12.2	-3.7	6.2	23.2	1.3	5.0*	0.6	-2.5
CCc1ccc(NC(=O)C(C)Sc2ccc(S(=O)(=O)N3CCN(C)CC3)cn2)cc1 (centres undefined)	nt	nt	10.0	nt	8.9	3.7	nt	nt
Cc1ccccc1N(C=O)c1ccccc1C	nt	nt	nt	nt	nt	2.0	nt	nt
